Data taken from ChEMBL document CHEMBL2390921, “A novel benzazepinone sodium channel blocker with oral efficacy in a rat model of neuropathic pain” (Bioorg Med Chem Lett, 2013).

Experiments:
[1] = test system: Rattus norvegicus; test: Analgesic activity in po dosed rat spinal nerve ligation neuropathic pain model assessed as reversal of allodynia measured at 2 to 4 hrs; assay type: functional
How it was run: (§1)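 Rat spinal nerve ligation model. Seven days after surgery, rats received a single oral dose (3, 10 or 30 mg/kg) of test agent or vehicle. Tactile allodynia was scored at 2, 4, 8 and 24 h post-dose with calibrated von Frey filaments using an up-down paradigm. Threshold is the force giving a 50% withdrawal rate. %MPE = (post-compound − post-SNL)/(pre-SNL − post-SNL) × 100, where 100% is full reversal.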

[2] = test system: Rattus norvegicus; test: Neurotoxicity in rat assessed as reduction in latency time at => 30 mg/kg, po after 2 hrs by rotarod test relative to vehicle-treated control; assay type: toxicity, organism-based; parameters: dose 30 mg/kg, route oral; scale not given: the % may be the effect or the level left; conditions: in vivo
How it was run: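 Rats trained on rotarod 3 min at 10 rpm; single oral dose of test compound or vehicle (30 or 100 mg/kg); tested at 2 and 4 h post-dose with speed at 10 rpm for 60 s then accelerated to 60 rpm; time to fall after start of acceleration recorded. Significant impairment defined as >20% reduction in latency time.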

[3] = test system: Rattus norvegicus; test: Analgesic activity in rat spinal nerve ligation neuropathic pain model assessed as reversal of allodynia at 30 mg/kg, po measured at 2 hrs relative to control; assay type: functional; how it was run: as §1
[4] = Plasma clearance in Sprague-Dawley rat at 3 mg/kg, po and 1 mg/kg, iv; assay type: ADME, organism-based
How it was run: (§2)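 Fasted male Sprague–Dawley rats (n = 3 per route) were dosed with 1.5 mg/mL solutions in PEG300/water or DMSO/PEG300/water, either 1.0 mg/kg iv via femoral-vein cannula or 3.0 mg/kg by oral gavage. Blood was sampled at 5 min (iv only), 15 and 30 min, and 1, 2, 4, 6 and 8 h. Plasma levels were measured by LC–MS/MS after acetonitrile protein precipitation.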

[5] = Oral bioavailability in Sprague-Dawley rat at 3 mg/kg; assay type: ADME, organism-based; conditions: in vivo; how it was run: as §2
[6] = Half life in Sprague-Dawley rat at 3 mg/kg, po and 1 mg/kg, iv; assay type: ADME, organism-based; conditions: in vivo; how it was run: as §2
[7] = test system: Rattus norvegicus; test: Dose normalized AUC in Sprague-Dawley rat at 3 mg/kg, po; assay type: ADME, organism-based; parameters: dose 3 mg/kg, route oral; conditions: in vivo; how it was run: as §2
[8] = molecular target: Sodium channel protein type 9 subunit alpha (Homo sapiens, UniProt Q15858); test: Inhibition of human NaV1.7 channel expressed in HEK293 cells by FRET assay; assay type: cell-based
Chain of Sodium channel protein type 9 subunit alpha (Q15858 whole entry): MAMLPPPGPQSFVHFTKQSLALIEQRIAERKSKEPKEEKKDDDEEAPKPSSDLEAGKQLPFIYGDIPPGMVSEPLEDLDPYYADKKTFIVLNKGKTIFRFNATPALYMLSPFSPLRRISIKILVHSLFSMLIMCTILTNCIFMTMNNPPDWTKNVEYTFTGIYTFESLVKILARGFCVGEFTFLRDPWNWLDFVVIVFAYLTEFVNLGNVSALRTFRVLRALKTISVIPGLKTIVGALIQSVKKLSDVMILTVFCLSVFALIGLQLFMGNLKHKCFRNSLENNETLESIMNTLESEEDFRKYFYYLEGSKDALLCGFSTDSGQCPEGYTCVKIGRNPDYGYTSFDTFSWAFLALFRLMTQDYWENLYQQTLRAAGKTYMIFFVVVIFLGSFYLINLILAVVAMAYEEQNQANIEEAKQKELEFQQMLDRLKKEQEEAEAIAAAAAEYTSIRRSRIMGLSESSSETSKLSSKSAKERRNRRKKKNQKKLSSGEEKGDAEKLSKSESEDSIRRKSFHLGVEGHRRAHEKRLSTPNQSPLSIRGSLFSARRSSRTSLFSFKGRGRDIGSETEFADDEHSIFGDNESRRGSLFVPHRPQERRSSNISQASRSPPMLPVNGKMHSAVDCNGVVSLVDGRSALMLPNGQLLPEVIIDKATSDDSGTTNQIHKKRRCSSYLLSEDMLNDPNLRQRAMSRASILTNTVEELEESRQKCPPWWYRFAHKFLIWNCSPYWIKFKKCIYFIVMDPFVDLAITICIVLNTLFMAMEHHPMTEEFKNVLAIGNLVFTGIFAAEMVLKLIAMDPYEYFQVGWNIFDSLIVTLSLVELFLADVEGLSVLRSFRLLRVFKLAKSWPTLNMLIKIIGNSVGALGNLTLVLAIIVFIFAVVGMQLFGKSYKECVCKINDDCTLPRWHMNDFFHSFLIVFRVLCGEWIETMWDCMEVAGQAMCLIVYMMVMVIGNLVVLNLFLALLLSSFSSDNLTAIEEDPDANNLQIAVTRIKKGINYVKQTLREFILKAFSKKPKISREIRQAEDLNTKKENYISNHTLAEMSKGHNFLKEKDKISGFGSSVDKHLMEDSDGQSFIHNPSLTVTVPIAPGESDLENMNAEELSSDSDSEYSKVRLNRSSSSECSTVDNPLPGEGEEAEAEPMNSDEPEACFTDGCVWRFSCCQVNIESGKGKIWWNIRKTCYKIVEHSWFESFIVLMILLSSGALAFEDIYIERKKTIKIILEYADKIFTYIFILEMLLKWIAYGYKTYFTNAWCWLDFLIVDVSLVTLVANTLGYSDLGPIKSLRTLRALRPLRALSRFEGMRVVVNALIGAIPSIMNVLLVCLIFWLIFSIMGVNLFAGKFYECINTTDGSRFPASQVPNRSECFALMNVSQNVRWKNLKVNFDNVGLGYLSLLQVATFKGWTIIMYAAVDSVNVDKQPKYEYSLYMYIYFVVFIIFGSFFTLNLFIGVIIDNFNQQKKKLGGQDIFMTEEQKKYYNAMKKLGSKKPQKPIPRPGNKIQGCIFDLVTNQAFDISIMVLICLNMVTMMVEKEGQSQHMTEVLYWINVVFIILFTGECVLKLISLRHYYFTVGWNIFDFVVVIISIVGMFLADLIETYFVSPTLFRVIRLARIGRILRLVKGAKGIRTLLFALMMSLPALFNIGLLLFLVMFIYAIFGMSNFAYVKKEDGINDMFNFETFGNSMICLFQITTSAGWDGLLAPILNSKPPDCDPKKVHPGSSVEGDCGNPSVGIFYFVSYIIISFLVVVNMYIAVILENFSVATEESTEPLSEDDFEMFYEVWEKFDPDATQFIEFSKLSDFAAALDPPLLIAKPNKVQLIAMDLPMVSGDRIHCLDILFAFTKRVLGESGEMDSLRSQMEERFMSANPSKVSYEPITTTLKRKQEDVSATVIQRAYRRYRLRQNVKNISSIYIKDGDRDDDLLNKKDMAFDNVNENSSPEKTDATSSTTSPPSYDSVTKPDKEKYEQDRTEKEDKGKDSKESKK
How it was run: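 HEK293 cells stably expressing human Nav1.7. Channel block was read in a functional membrane-potential assay based on FRET between two membrane-associated dyes; IC50 determined.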

[9] = molecular target: hERG (KCNH2) (Homo sapiens, UniProt Q12809); test: Displacement of [35S]-MK0499 from human ERG expressed in HEK293 cell membranes at 10 uM after 2 hrs by liquid scintillation counting analysis relative to control; conditions: membranes of HEK293 cells that express human ERG, probe [35S]-MK0499
Chain of hERG (KCNH2) (Q12809 whole entry): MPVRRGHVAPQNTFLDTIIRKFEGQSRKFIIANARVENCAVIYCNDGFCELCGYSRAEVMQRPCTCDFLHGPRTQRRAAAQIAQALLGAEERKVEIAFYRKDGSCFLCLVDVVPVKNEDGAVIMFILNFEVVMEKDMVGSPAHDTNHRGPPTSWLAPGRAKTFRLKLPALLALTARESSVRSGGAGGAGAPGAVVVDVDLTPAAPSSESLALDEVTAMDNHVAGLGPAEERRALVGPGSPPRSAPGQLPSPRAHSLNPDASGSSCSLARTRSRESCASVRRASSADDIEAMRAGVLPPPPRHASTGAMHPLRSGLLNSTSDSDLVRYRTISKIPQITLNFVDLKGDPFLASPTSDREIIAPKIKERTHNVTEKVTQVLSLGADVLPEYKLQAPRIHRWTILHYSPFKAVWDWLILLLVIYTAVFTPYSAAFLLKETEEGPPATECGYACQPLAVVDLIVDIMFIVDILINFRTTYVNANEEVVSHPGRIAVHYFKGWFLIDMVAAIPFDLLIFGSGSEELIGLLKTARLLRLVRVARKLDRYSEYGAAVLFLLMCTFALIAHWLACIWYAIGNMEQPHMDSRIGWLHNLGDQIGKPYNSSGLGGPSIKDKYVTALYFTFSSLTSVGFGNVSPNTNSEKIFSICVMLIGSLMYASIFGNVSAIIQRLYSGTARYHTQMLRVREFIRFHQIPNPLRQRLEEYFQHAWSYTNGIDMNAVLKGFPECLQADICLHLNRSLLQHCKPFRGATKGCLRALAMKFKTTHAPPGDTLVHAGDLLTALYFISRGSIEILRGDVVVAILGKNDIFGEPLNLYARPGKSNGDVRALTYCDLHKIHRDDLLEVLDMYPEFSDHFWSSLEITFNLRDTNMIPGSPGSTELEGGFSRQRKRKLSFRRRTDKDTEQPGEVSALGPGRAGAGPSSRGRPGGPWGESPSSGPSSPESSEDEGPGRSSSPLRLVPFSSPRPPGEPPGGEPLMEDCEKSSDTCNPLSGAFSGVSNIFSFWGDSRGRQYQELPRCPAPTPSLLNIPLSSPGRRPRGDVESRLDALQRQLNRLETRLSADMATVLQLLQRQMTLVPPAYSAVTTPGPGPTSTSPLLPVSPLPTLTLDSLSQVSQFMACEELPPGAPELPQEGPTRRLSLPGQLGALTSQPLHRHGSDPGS
How it was run: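 hERG binding assay measuring displacement of 35S-labelled MK-0499, a known hERG blocker.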

Compound	ED50 [1] [mg/kg]	Activity [2] [%]	Activity [3] [%]	clearance [4] [mL/min/kg]	bioavailability [5] [%]	half-life [6] [min]	AUC/dose [7] [µM·h/mg/kg]	IC50 [8] [nM]	inhibition at 2 h, 10 µM [9] [%]
NCC1(CC(=O)O)CCCCC1 [GABAPENTIN]	50	> 20	36						
CC(C)N1C(=O)[C@H](NC(=O)[C@@H](Cc2ccccc2F)NC(=O)c2ccc(F)cc2C(F)(F)F)CCc2cc(C(F)(F)F)ccc21				33	75	150	0.6	359	10
CC(C)N1C(=O)[C@H](NC(=O)[C@@H](Cc2ccccc2OC(F)(F)F)NC(=O)OC(C)(C)C)CCc2cccc(F)c21				21	27	162	0.39	70	24
CC(C)N1C(=O)[C@H](NC(=O)[C@@H](Cc2ccccc2F)NC(=O)c2ccc(F)cc2C(F)(F)F)CCc2cc(F)ccc21				36	56	102	0.45	254	36
CC(C)N1C(=O)[C@H](NC(=O)[C@@H](Cc2ccccc2F)NC(=O)c2ccc(F)cc2C(F)(F)F)CCc2cc(F)cc(F)c21				21	31	114	0.42	264	34
CC(C)N1C(=O)[C@H](NC(=O)[C@@H](Cc2ccccc2OC(F)(F)F)NC(=O)OC(C)(C)C)CCc2cc(F)cc(F)c21				17	30	162	0.54	57	21
CC(C)N1C(=O)[C@H](NC(=O)[C@@H](Cc2ccccc2OC(F)(F)F)NC(=O)OC(C)(C)C)CCc2cc(Cl)ccc21							0.71		
CC(C)N1C(=O)[C@H](NC(=O)[C@@H](Cc2ccccc2OC(F)(F)F)NC(=O)OC(C)(C)C)CCc2c(F)c(F)cc(F)c21								67	24
CC1CC1N1C(=O)[C@H](NC(=O)[C@@H](Cc2ccccc2F)NC(=O)c2ccc(F)cc2C(F)(F)F)CCc2c(F)c(F)cc(F)c21 (stereo partly drawn)								131	44
CC1CC1N1C(=O)[C@H](NC(=O)[C@@H](Cc2ccccc2F)NC(=O)C2CC2C(F)(F)F)CCc2c(F)c(F)cc(F)c21 (stereo partly drawn)								101	54
CC(C)N1C(=O)[C@H](NC(=O)[C@@H](Cc2ccccc2F)NC(=O)c2ccccn2)CCc2c(F)c(F)cc(F)c21								443	22
Cc1cccc(C)c1OCC(C)N (stereo not drawn) [MEXILETINE]	45		42						
CC(C)N1C(=O)[C@H](NC(=O)[C@@H](Cc2ccccc2OC(F)(F)F)NC(=O)OC(C)(C)C)CCc2ccccc21							0.31		
CC(C)N1C(=O)[C@H](NC(=O)[C@@H](Cc2ccccc2F)NC(=O)c2ccc(F)cc2C(F)(F)F)CCc2c(F)c(F)cc(F)c21				19	68	336	1	103	20
CC(C)N1C(=O)[C@H](NC(=O)[C@@H](Cc2ccccc2F)NC(=O)c2ccccc2C(F)(F)F)CCc2c(F)c(F)cc(F)c21								229	10
CC(C)N1C(=O)[C@H](NC(=O)[C@@H](Cc2ccccc2F)NC(=O)c2ccc(F)cc2C(F)(F)F)CCc2cc(Cl)cc(F)c21				21	74	114	0.93	260	17
O=C(N[C@H](Cc1ccccc1F)C(=O)N[C@@H]1CCc2c(F)c(F)cc(F)c2N(C2CC2)C1=O)c1ccc(F)cc1C(F)(F)F								85	31
CC(C)N1C(=O)[C@H](NC(=O)[C@@H](Cc2ccccc2F)NC(=O)C2CC2C(F)(F)F)CCc2c(F)c(F)cc(F)c21 (stereo partly drawn)				23	62	132	0.79	137	2
CC(C)N1C(=O)[C@H](NC(=O)[C@@H](Cc2ccccc2F)NC(=O)c2ccc(F)cc2C(F)(F)F)CCc2cc(Cl)ccc21							0.58		
CC1CC1C(=O)N[C@H](Cc1ccccc1F)C(=O)N[C@@H]1CCc2c(F)c(F)cc(F)c2N(C(C)C)C1=O (stereo partly drawn)				35	47	48	0.44	103	0
CC(C)N1C(=O)[C@H](NC(=O)[C@@H](Cc2ccccc2OC(F)(F)F)NC(=O)OC(C)(C)C)CCc2cc(C(F)(F)F)ccc21				39	59	114	0.41	181	7
CC(C)N1C(=O)[C@H](NC(=O)[C@@H](Cc2ccccc2OC(F)(F)F)NC(=O)OC(C)(C)C)CCc2cc(F)ccc21				16	35	138	0.66	34	24
CC(C)N1C(=O)[C@H](NC(=O)[C@@H](Cc2ccccc2OC(F)(F)F)NC(=O)OC(C)(C)C)CCc2ccc(F)cc21				29	20	150	0.2	18	26
CC(C)N1C(=O)[C@H](NC(=O)[C@@H](Cc2ccccc2OC(F)(F)F)NC(=O)OC(C)(C)C)CCc2ccc(C(F)(F)F)cc21				26	21	78	0.22	494	19
